# Results taken from ChEMBL document CHEMBL3992519 (J Med Chem, 2017).
# Calls of active or inactive are those of the source. The rule behind the calls is not given here.
# Columns and labels:
# [1] = Solubility of the compound in saline; type: physicochemical; conditions: buffer
# Orexin receptor type 2 = target: T1, Orexin receptor type 2 (Homo sapiens, UniProt O43614); test: Antagonist activity at human OX2R expressed in CHOK1 cells assessed as inhibition of orexin A-induced intracellular calcium level preincubated for 15 mins followed by orexin A addition by Fura-2-AM dye based fluorescence assay; type: cell-based; conditions: for inhibition (INH): human
# T1 sequence (O43614 whole entry): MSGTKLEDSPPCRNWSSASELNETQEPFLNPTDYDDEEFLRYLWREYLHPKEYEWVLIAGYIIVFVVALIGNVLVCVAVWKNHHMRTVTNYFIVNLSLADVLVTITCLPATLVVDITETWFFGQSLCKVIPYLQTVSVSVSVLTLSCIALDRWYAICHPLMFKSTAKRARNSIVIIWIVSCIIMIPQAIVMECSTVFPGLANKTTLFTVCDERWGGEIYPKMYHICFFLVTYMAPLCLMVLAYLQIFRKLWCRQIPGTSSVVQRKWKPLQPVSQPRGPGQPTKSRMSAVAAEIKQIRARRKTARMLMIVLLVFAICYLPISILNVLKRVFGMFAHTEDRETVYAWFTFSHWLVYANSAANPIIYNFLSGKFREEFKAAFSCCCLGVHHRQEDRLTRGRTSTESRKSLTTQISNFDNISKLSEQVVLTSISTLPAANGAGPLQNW
# Procedure, shortened: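 CHO cells expressing human OX1R or OX2R; calcium transient assay. IC50 came from concentration-response curves in at least three independent assays, each run in triplicate. Ki was derived by the Cheng-Prusoff equation and reported as mean ± SEM. […] Some compounds were tested as HCl, MeSO3H or 2H2SO4 salts.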
# [2] = target: Delta-type opioid receptor (Homo sapiens, UniProt P41143); test: Displacement of [3H]DPDPE from human delta opioid receptor expressed in CHO cell membranes by micro-beta scintillation counting method
# [3] = Solubility of the compound in water; type: physicochemical; conditions: buffer
# [4] = target: T2, Orexin/Hypocretin receptor type 1 (Homo sapiens, UniProt O43613); test: Antagonist activity at human OX1R expressed in CHOK1 cells assessed as inhibition of orexin A-induced intracellular calcium level preincubated for 15 mins followed by orexin A addition by Fura-2-AM dye based fluorescence assay
# T2 sequence (O43613 whole entry): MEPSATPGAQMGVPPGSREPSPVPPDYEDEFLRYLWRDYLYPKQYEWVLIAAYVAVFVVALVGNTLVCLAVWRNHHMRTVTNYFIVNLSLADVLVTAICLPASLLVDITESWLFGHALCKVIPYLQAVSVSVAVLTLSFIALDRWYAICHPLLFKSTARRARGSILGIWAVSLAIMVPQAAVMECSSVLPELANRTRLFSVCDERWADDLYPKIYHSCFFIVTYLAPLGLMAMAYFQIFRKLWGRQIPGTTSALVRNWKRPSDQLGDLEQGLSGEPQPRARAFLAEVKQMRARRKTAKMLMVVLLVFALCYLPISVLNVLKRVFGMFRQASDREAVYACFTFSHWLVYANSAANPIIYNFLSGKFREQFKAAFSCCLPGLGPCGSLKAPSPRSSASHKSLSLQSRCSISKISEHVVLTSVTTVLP
# Mu-type opioid receptor = Mu-type opioid receptor (Homo sapiens, UniProt P35372); test: Displacement of [3H]DAMGO from human mu opioid receptor expressed in CHO cell membranes by micro-beta scintillation counting method
# [5] = Selectivity index, ratio of IC50 for human OX2R expressed in CHOK1 cells to IC50 for human OX1R expressed in CHOK1 cells
# [6] = target: Kappa-type opioid receptor (Homo sapiens, UniProt P41145); test: Displacement of [3H]U69,593 from human kappa opioid receptor expressed in CHO cell membranes by micro-beta scintillation counting method
# Mus musculus [7] = test: Reduction in morphine dependence expression in ICR mouse assessed as inhibition of naloxone-precipitated diarrhea at 10 mg/kg, ip administered 30 mins prior to first morphine injection each day for 5 days followed by naloxone challenge 2 hrs post last morphine dose measured over 60 mins; type: functional, organism-based
# Mus musculus [8] = test: Reduction in morphine dependence expression in ICR mouse assessed as inhibition of naloxone-precipitated jumping behavior at 10 mg/kg, ip administered 30 mins prior to first morphine injection each day for 5 days followed by naloxone challenge 2 hrs post last morphine dose measured over 60 mins; type: functional, organism-based
# Mus musculus [9] = test: Reduction in morphine dependence expression in ICR mouse assessed as inhibition of naloxone-precipitated body weight loss at 10 mg/kg, ip administered 30 mins prior to first morphine injection each day for 5 days followed by naloxone challenge 2 hrs post last morphine dose measured over 60 mins; type: functional, organism-based
# [10] = target: T3, Orexin/Hypocretin receptor type 1 (Homo sapiens) (UniProt O43613)
# T3 sequence (whole entry): T2 sequence (O43613 whole entry)
# Mu-type opioid receptor, sequence (P35372 whole entry): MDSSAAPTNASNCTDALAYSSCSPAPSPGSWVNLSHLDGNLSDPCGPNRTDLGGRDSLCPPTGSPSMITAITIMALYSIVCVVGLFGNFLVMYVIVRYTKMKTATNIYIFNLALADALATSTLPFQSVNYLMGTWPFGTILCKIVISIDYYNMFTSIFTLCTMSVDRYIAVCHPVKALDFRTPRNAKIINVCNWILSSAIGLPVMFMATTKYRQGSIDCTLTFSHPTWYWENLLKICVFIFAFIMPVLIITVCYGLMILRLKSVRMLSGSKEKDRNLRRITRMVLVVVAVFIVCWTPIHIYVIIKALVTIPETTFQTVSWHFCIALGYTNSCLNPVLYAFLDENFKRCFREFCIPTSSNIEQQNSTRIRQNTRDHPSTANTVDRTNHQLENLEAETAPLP
# Delta-type opioid receptor, sequence (P41143 whole entry): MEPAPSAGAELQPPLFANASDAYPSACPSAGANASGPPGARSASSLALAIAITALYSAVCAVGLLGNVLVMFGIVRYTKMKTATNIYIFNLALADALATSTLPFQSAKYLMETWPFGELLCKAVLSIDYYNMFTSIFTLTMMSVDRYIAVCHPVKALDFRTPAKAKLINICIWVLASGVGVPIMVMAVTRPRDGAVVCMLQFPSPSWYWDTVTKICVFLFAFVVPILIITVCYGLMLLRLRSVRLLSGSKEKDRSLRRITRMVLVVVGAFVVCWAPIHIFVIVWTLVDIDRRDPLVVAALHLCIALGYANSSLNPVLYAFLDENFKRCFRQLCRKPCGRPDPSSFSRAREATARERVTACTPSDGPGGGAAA
# Kappa-type opioid receptor, sequence (P41145 whole entry): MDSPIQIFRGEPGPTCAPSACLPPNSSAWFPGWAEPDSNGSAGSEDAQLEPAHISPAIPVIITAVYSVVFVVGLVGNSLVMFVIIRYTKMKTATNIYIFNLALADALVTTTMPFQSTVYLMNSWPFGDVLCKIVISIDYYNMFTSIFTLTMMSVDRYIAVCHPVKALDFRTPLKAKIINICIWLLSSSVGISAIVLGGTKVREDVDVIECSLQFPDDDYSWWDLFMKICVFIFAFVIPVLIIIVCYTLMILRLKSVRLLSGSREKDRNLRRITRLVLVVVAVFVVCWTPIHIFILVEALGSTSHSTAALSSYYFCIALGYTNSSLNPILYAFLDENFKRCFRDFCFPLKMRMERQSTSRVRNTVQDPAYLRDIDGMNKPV
structure (smiles),measurement,setting,value
CN(C(=O)/C=C/c1ccoc1)[C@@H]1CC[C@@]2(O)[C@H]3Cc4ccc(O)c5c4[C@@]2(CCN3CC2CC2)[C@H]1O5.Cl [NALFURAFINE HYDROCHLORIDE],solubility,[1],Insoluble
same,inhibition (INH),Orexin receptor type 2,Not Active
same,Ki,[2],693 nM
same,solubility,[3],Insoluble
same,Ki,[4],250 nM
same,Ki,Mu-type opioid receptor,5.99 nM
COc1ccc2c3c1O[C@H]1[C@H](N(C)C(=O)/C=C/c4ccoc4)CC[C@@]4(O)[C@@H](C2)N(C(=O)/C=C/c2ccccc2)CC[C@]314,Ratio IC50,[5],<88.4
same,solubility,[1],Insoluble
same,Ki,[2],> 1000 nM
same,solubility,[3],Insoluble
same,Ki,[4],14 nM
same,Ki,[6],> 1000 nM
same,Ki,Mu-type opioid receptor,> 1000 nM
Cc1cc(NC(=O)Nc2ccc(N(C)C)cc2)c2cc(F)cc(F)c2n1.Cl.Cl,Ratio IC50,[5],<88.4
same,solubility,[1],Insoluble
same,Ki,Orexin receptor type 2; read-out: Ki,2070 nM
same,Ki,[2],> 1000 nM
same,solubility,[3],Insoluble
same,Ki,[4],18.9 nM
same,Ki,[6],> 1000 nM
same,Ki,Mu-type opioid receptor,> 1000 nM
COc1ccc2c3c1O[C@H]1[C@H](N(C)C(=O)/C=C/c4ccccn4)CC[C@@]4(O)[C@@H](C2)N(S(=O)(=O)c2ccccc2N(C)C)CC[C@]314,inhibition,Mus musculus [7],Active
same,inhibition,Mus musculus [8],Active
same,inhibition,Mus musculus [9],Active
COc1ccc2c3c1O[C@H]1[C@H](N(C)C(=O)/C=C/c4ccoc4)CC[C@@]4(O)[C@@H](C2)N(C(=O)OC(C)(C)C)CC[C@]314,Ratio IC50,[5],<88.4
same,solubility,[1],Insoluble
same,Ki,[2],> 1000 nM
same,solubility,[3],Insoluble
same,Ki,[4],4.15 nM
same,Ki,[6],184 nM
same,Ki,Mu-type opioid receptor,> 1000 nM
COc1ccc2c3c1O[C@H]1[C@H](N(C)C(=O)/C=C/c4ccoc4)CC[C@@]4(O)[C@@H](C2)N(C(=O)c2ccc(C)cc2)CC[C@]314,Ratio IC50,[5],<88.4
same,solubility,[1],Insoluble
same,Ki,Orexin receptor type 2; read-out: Ki,725 nM
same,solubility,[3],Insoluble
same,Ki,[4],14 nM
COc1ccc2c3c1O[C@H]1[C@H](N(C)C(=O)/C=C/c4ccoc4)CC[C@@]4(O)[C@@H](C2)N(CC2CC2)CC[C@]314,inhibition (INH),Orexin receptor type 2,Not Active
same,Ki,[4],22.5 nM
CN(C)c1ccc(S(=O)(=O)N2CC[C@]34c5c6ccc(O)c5O[C@H]3[C@H](N(C)C(=O)/C=C/c3ccoc3)CC[C@@]4(O)[C@H]2C6)cc1,Ki,[2],> 1000 nM
same,Ki,[6],200 nM
same,Ki,Mu-type opioid receptor,971 nM
CN(C(=O)/C=C/c1ccoc1)[C@@H]1CC[C@@]2(O)[C@H]3Cc4cccc5c4[C@@]2(CCN3CC2CC2)[C@H]1O5,inhibition (INH),Orexin receptor type 2,Not Active
same,Ki,[4],1240 nM
COc1ccc2c3c1O[C@H]1[C@H](N(C)C(=O)/C=C/c4ccccn4)CC[C@@]4(O)[C@@H](C2)N(S(=O)(=O)c2ccccc2N(C)C)CC[C@]314.O=S(=O)(O)O.O=S(=O)(O)O,Ki,[2],> 1000 nM
same,Ki,[6],> 1000 nM
same,Ki,Mu-type opioid receptor,> 1000 nM
COc1ccc2c3c1O[C@H]1[C@H](N(C)C(=O)/C=C/c4ccoc4)CC[C@@]4(O)[C@@H](C2)N(S(=O)(=O)c2ccccc2[N+](=O)[O-])CC[C@]314,Ratio IC50,[5],<88.4
same,solubility,[1],Insoluble
same,Ki,Orexin receptor type 2,Not Active
same,solubility,[3],Insoluble
same,Ki,[4],1.81 nM
same,Ke,[10],3.69 nM
COc1ccc2c3c1O[C@H]1[C@H](N(C)C(=O)/C=C/c4ccoc4)CC[C@@]4(O)[C@@H](C2)N(S(=O)(=O)c2ccc(N(C)C)cc2)CC[C@]314.Cl,Ratio IC50,[5],<88.4
same,solubility,[1],Insoluble
same,Ki,[2],> 1000 nM
same,solubility,[3],Insoluble
same,Ki,[4],12.9 nM
same,Ki,[6],> 1000 nM
same,Ki,Mu-type opioid receptor,> 1000 nM
COc1ccc2c3c1O[C@H]1[C@H](N(C)C(=O)/C=C/c4ccoc4)CC[C@@]4(O)[C@@H](C2)N(S(=O)(=O)c2ccccc2)CC[C@]314,Ratio IC50,[5],<88.4
same,solubility,[1],Insoluble
same,Ki,[2],> 1000 nM
same,solubility,[3],Insoluble
same,Ki,[4],8.14 nM
same,Ki,[6],> 1000 nM
same,Ki,Mu-type opioid receptor,> 1000 nM
COc1ccc2c3c1O[C@H]1[C@H](N(C)C(=O)/C=C/c4ccoc4)CC[C@@]4(O)[C@@H](C2)N(C(=O)C2CC2)CC[C@]314,Ratio IC50,[5],<88.4
same,solubility,[1],Insoluble
same,Ki,[2],> 1000 nM
same,solubility,[3],Insoluble
same,Ki,[4],12 nM
same,Ki,[6],> 1000 nM
same,Ki,Mu-type opioid receptor,> 1000 nM
COc1ccc2c3c1O[C@H]1[C@H](N(C)C(=O)/C=C/c4ccoc4)CC[C@@]4(O)[C@@H](C2)N(S(=O)(=O)c2ccc(Cl)cc2)CC[C@]314,Ratio IC50,[5],<88.4
same,solubility,[1],Insoluble
same,solubility,[3],Insoluble
same,Ki,[4],5.13 nM
